The results in this text go back to ChEMBL document CHEMBL2331122, “Cytotoxic polyketide derivatives from the South China Sea sponge Plakortis simplex” (J Nat Prod, 2013).

Where a name gives a salt, the structure may show the parent alone.

One test concerns K562. Description: Cytotoxicity against human K562 cells after 72 hrs by MTT assay. It is filed as functional, cell-based. To be noted: K562, 72 h. The method, boiled down: (§1)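 Human tumour cells plated 24 h ahead, then exposed continuously to a range of compound concentrations for 72 h. Viability read by MTT. Adriamycin served as positive control. Three independent experiments, each in triplicate.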
In general terms: Tetrazolium dyes change colour on reduction, which living cells bring about.

The next test deals with Bel-7402. Put plainly: Cytotoxicity against human Bel7402 cells after 72 hrs by MTT assay. It counts as functional, cell-based. The following applies: Bel-7402, 72 h. The method, boiled down:
(§2)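 Human tumour cells plated 24 h ahead, then exposed continuously to a range of compound concentrations for 72 h. Viability read by MTT. Adriamycin served as positive control. IC50 is the concentration giving 50% inhibition of control growth. Three independent experiments, each in triplicate.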

A further test concerns A549. Put plainly: Cytotoxicity against human A549 cells after 72 hrs by MTT assay. To be noted: A549, 72 h. It is filed as functional, cell-based. Put shortly: as §1
For another test, the system named is HeLa. Description: Cytotoxicity against human HeLa cells after 72 hrs by MTT assay. It counts as functional, cell-based. Put shortly:
as §2

Test [1] concerns the target Hepatocyte growth factor receptor (Homo sapiens) (UniProt P08581). Put plainly: Inhibition of c-Met (unknown origin) at 1 uM after 60 mins by ELISA relative to control. The method, boiled down: (§3)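 ELISA tyrosine kinase assay. Compounds added in DMSO (1% v/v), which was also the negative control; SU11274 (1 μM) was the positive control. Reaction run 60 min at 37 °C. pTyr detected by PY99 plus HRP anti-mouse IgG (30 min, 37 °C), developed with OPD/H2O2, read at 490 nm. Percent inhibition calculated.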
A general note: In an ELISA, binding on a coated surface is turned into a signal by an enzyme label.

The target is the same in test [2]. Description: Inhibition of c-Met (unknown origin) at 10 uM after 60 mins by ELISA relative to control. Put shortly:
as §3

Sequence of Hepatocyte growth factor receptor (Homo sapiens) (P08581 whole entry): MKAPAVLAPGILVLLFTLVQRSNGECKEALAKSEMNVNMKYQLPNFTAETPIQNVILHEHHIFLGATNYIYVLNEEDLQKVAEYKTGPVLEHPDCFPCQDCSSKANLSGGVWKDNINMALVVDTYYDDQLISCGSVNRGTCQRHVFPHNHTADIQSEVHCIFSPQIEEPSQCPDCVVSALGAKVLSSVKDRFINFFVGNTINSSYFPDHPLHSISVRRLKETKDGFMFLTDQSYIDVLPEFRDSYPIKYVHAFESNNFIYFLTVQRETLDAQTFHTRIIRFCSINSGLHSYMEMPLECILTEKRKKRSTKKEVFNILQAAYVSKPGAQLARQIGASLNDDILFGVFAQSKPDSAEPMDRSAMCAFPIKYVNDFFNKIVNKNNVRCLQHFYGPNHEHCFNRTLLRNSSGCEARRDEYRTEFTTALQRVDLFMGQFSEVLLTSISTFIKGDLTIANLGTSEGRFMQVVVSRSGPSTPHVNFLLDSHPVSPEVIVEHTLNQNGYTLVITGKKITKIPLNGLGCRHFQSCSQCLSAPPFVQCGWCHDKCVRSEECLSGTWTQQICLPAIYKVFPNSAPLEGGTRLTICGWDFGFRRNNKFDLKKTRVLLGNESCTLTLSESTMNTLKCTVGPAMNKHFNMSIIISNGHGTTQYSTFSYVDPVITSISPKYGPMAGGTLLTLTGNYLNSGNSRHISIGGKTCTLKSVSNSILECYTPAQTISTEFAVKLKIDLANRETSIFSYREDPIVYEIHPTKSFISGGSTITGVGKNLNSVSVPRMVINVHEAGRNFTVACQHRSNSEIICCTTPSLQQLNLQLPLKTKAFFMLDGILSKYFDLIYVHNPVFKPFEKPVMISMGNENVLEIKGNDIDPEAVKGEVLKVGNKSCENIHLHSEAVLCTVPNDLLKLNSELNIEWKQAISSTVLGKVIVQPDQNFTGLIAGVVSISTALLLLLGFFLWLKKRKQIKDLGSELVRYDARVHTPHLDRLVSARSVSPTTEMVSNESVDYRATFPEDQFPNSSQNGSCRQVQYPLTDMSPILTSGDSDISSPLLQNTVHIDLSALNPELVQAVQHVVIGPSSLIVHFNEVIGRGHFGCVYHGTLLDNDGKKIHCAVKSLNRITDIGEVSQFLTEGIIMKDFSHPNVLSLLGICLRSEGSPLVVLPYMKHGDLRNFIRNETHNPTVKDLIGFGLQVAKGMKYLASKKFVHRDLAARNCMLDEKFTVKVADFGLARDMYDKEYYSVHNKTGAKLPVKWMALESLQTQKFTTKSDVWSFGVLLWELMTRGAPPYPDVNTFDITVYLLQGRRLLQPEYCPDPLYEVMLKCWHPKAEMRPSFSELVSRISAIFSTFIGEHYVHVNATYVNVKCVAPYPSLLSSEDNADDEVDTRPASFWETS

For `CCCC[C@H](CC)C[C@]1(CC)C=C(CC)/C(=C/C(=O)OC)O1`, the IC50 (usually the concentration needed to halve the response being measured) was 5.3 µM with K562, over 100 µM in the test on Bel-7402, over 100 µM in the test with A549 and 4.2 µM in the test with HeLa.

Turning to `CC/C=C/[C@H](CC)C[C@]1(CC)C=C(CC)/C(=C/C(=O)OC)O1`, the 50% inhibitory concentration (IC50) in the test with K562 is 0.8 µM; in the test with Bel-7402 it was over 100 µM; in the test on A549, over 100 µM; in the test with HeLa it was 2.6 µM.

As for `COc1cccc2c1C(=O)c1c(O)c3c(c(O)c1C2=O)C[C@@](O)(C(=O)CO)C[C@@H]3O[C@H]1C[C@H](N)[C@H](O)[C@H](C)O1` [DOXORUBICIN HYDROCHLORIDE], the half-inhibitory concentration (IC50) with HeLa is 0.6 µM.

As to `CCCCC(C)Cc1cc(CC)c(CC(=O)O)o1` (configuration not stated) [PLAKORSIN D], the concentration for half-maximal inhibition (IC50) in the test with K562, in the test on Bel-7402, with A549 and in the test with HeLa was over 100 µM each time.

`CCCCC(C)C[C@]1(CC)O[C@H]1[C@]1(CC)C=CC(=O)O1` (some centres not stated) [PLAKORTOXIDE A]: the IC50 in the test with K562 was over 50 µM; in the test on Bel-7402 it was over 100 µM; in the test on A549, over 100 µM; with HeLa, 31.5 µM.

In the case of `CCCCC(CC)C[C@]1(CC)O[C@H]1[C@]1(CC)C=CC(=O)O1` (some centres not stated) [PLAKORTOXIDE B], the IC50 in the test on K562 is over 100 µM; in the test on Bel-7402, over 100 µM; in the test on A549, over 100 µM; in the test with HeLa, over 50 µM.

For `CCCCC(C)C/C(=C\[C@@]1(CC)OC(=O)C[C@@H]1O)CC` (some centres not stated) [SIMPLEXOLIDE B], the half-maximal inhibitory concentration (IC50) in the test on K562 is 2.2 µM; with Bel-7402, over 100 µM; in the test with A549 it was over 100 µM; in the test on HeLa, 4.7 µM.

In the case of `CCCCC(C)C/C(=C/[C@@]1(CC)OC(=O)C[C@@H]1O)CC` (some centres not stated) [SIMPLEXOLIDE E], the IC50 is 49.2 µM with K562, over 100 µM in the test on Bel-7402, over 100 µM in the test with A549 and 31.2 µM with HeLa.

As for `CC/C=C/[C@H]1C[C@](O)(CC)[C@@H]([C@]2(CC)OC(=O)C[C@@H]2O)[C@@H]1C` [SIMPLEXTONE C], the inhibition (as a rule, the drop in the measured response relative to a control, in per cent) in test [1] was determined as 34.3%; in test [2] it was 57.4%. In addition, the IC50 in the test on K562 is 19.4 µM; in the test with Bel-7402 it was over 100 µM; with A549 it was 40.4 µM; with HeLa, 29 µM.

Consider `CCC[C@@H]1[C@@H](C)C[C@](O)(CC)[C@H]1[C@]1(CC)OC(=O)C[C@@H]1O` [SIMPLEXTONE D], for which the half-maximal inhibitory concentration (IC50) with K562 was over 100 µM; in the test on Bel-7402, over 100 µM; with A549, over 100 µM; with HeLa, over 50 µM.

Take `CCCCC(C)CC(O)(/C=C(/CC)[C@@H](O)CC(=O)OC)CC` (some centres not stated) [WOODYLIDE A]: the IC50 in the test on K562 is 23.8 µM; with Bel-7402, over 100 µM; in the test on A549, 29.3 µM; in the test on HeLa it was 15.5 µM.

On to `CCCCC(CC)CC(O)(/C=C(/CC)[C@@H](O)CC(=O)OC)CC` (some centres not stated) [WOODYLIDE B], for which the IC50 in the test with K562 was 20 µM; in the test with Bel-7402, over 100 µM; in the test on A549, 23.6 µM; with HeLa, 15.9 µM.
